≈ marks a conversion by molar mass, not a printed value.
Columns and labels:
[1] = system: Mycobacterium tuberculosis; test: Antimycobacterial activity against Mycobacterium tuberculosis H37Rv ATCC 25618 after 6 days by resazurin-based assay; type: functional; details: H37Rv ATCC 25618, 144 h
[2] = system: Mycobacterium tuberculosis; test: Antimycobacterial activity against Mycobacterium tuberculosis H37Rv ATCC 25618 assessed as reduction in cell viability after 7 days by bacTiter-Glo assay; type: functional; details: H37Rv ATCC 25618, 168 h
[3] = Cytotoxicity against human HepG2 cells after 48 hrs by cellTiter-Glo assay; type: cell-based; details: read-out: TC50
[4] = Intrinsic clearance in mouse liver microsomes at 0.5 uM preincubated with NADPH and measured up to 30 mins by LC-MS/MS analysis; type: ADME, microsome
[5] = Intrinsic clearance in human liver microsomes at 0.5 uM preincubated with NADPH and measured up to 30 mins by LC-MS/MS analysis; type: ADME, microsome
[6] = Half life in C57BL/6 mouse at 4 mg/kg, iv by LC-MS/MS analysis; type: ADME, organism-based; details: in vivo
In short: (§1)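 Female C57BL/6 mice (18−20 g), single intravenous dose in 5% DMSO/20% Encapsin. Tail-vein whole blood (25 μL) was taken from each mouse (n = 5) at 5, 15 and 30 min and 1, 2, 4 and 8 h postdose, and compound concentration was measured in peripheral whole blood.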

[7] = Volume of distribution at steady state in C57BL/6 mouse at 4 mg/kg, iv by LC-MS/MS analysis; type: ADME, organism-based; details: in vivo, read-out: Vdss; in short: as §1
[8] = Cmax in C57BL/6 mouse at 49.2 mg/kg, po via gavage by LC-MS/MS analysis; type: ADME, organism-based; design: dose 49.2 mg/kg, route oral; details: in vivo
[9] = system: Mus musculus; test: AUC in C57BL/6 mouse at 49.2 mg/kg, po via gavage by LC-MS/MS analysis; type: ADME, organism-based; details: in vivo
[10] = system: Mus musculus; test: Oral bioavailability in C57BL/6 mouse at 49.2 mg/kg via gavage by LC-MS/MS analysis; type: ADME, organism-based; details: in vivo
[11] = system: Mycobacterium tuberculosis; test: Antimycobacterial activity against Mycobacterium tuberculosis clinical isolates after 6 days by resazurin-based assay; type: functional; details: 144 h
[12] = physchem; details: buffer, pH 7.4
[13] = Half life in C57BL/6 mouse at […], iv by LC-MS/MS analysis; type: ADME, organism-based; details: in vivo
[14] = Volume of distribution at steady state in C57BL/6 mouse at […], iv by LC-MS/MS analysis; type: ADME, organism-based; details: in vivo, read-out: Vdss
[15] = Clearance in C57BL/6 mouse at […], iv by LC-MS/MS analysis; type: ADME, organism-based; details: in vivo
[16] = Cmax in C57BL/6 mouse at 44 mg/kg, po via gavage by LC-MS/MS analysis; type: ADME, organism-based; design: dose 44 mg/kg, route oral; details: in vivo
[17] = AUC in C57BL/6 mouse at 44 mg/kg, po via gavage by LC-MS/MS analysis; type: ADME, organism-based; details: in vivo
[18] = Oral bioavailability in C57BL/6 mouse at 44 mg/kg via gavage by LC-MS/MS analysis; type: ADME, organism-based; details: in vivo
[19] = system: Mycobacterium tuberculosis; test: Antibacterial activity against Mycobacterium tuberculosis H37Rv infected in C57BL/6 mouse assessed as efficacious dose casing 2 log reduction in colony forming units administered orally once daily for 8 days starting following day after infection and measured at 24 hrs post last dose; type: functional; details: po
In short: (§2)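 Female C57BL/6 mice, 8−10 weeks old, infected intratracheally with 100 000 CFU of H37Rv. Oral dosing once daily for 8 days began 1 day post-infection. Lungs were harvested 24 h after the last dose, homogenised and plated on 7H11 with 10% OADC and 0.4% charcoal for 18 days at 37 °C. Log10 CFU was fitted to a sigmoidal dose-response curve, and ED99 was defined as a 2-log CFU drop versus untreated.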

[20] = system: Mus musculus; test: Toxicity in Mycobacterium tuberculosis H37Rv infected C57BL/6 mouse assessed as drug tolerability at >50 mg/kg, po administered once daily for 8 days starting following day after infection and measured at 24 hrs post last dose; type: organism-based; details: in vivo
[21] = system: HepG2; test: cells; type: ADME, cell-based; details: Homo sapiens, HepG2, 48 h
[22] = system: Mycobacterium tuberculosis; test: Antibacterial activity against Mycobacterium tuberculosis H37Rv infected in C57BL/6 mouse assessed as reduction in colony forming units administered orally once daily for 8 days starting following day after infection and measured at 24 hrs post last dose relative to untreated control; type: functional; in short: as §2
[23] = system: HepG2; test: Cytotoxicity against human HepG2 cells assessed as effect on mitochondrial membrane potential after 48 hrs by TMRM-staining based cell health assay; type: ADME; details: HepG2, 48 h
[24] = Cardiotoxicity in New Zealand white perfused rabbit heart left ventricular wedge assessed as prolongation of QT interval at 10 uM by electrophysiology assay; type: toxicity, tissue-based, Oryctolagus cuniculus, Heart left ventricle
[25] = Cardiotoxicity in New Zealand white perfused rabbit heart left ventricular wedge assessed as prolongation of QRS interval time at 30 uM by electrophysiology assay relative to control; type: toxicity, tissue-based, Oryctolagus cuniculus, Heart left ventricle
[26] = Cardiotoxicity in New Zealand white perfused rabbit heart left ventricular wedge assessed as drug concentration causing prolongation of Tp-e interval time by electrophysiology assay; type: toxicity, tissue-based, Oryctolagus cuniculus, Heart left ventricle
[27] = Cardiotoxicity in New Zealand white perfused rabbit heart left ventricular wedge assessed as prolongation of Tp-e interval time at 10 uM by electrophysiology assay relative to control; type: toxicity, tissue-based, Oryctolagus cuniculus, Heart left ventricle

## c1cc2c(s1)CCOC21CCN(Cc2ccc3c(c2)OCCO3)CC1
[1]
  MIC90: 0.3 µM (≈ 0.107 µg/mL)
[2]
  MIC80: 0.25 µM (≈ 0.0894 µg/mL)
[3]
  CC50 at 48 h: 36 µM
[4]
  CLH: > 30 mL/min/g
[5]
  CLH: 25 mL/min/g
[6]
  half-life: 0.7 h
[7]
  Vd: 7.4 L/kg
[8]
  Cmax: 470 ng/mL
[9]
  AUC: 1780 ng·h/mL
[10]
  F: 14.6%
[11]
  MIC90: 0.6 µM (≈ 0.214 µg/mL)
[12]
  solubility kinetic at 1 h: 266 µM (≈ 95.1 µg/mL)

## FC(F)(F)Oc1ccc(Oc2ccc(N3CCC4(CC3)OCCc3sccc34)cc2)cc1
[1]
  MIC90: 0.06 µM (≈ 0.0277 µg/mL)
[4]
  CLH: 1.2 mL/min/g
[5]
  CLH: 0.6 mL/min/g
[13]
  half-life: 3.2 h
[14]
  Vd: 10.4 L/kg
[15]
  clearance: 36.3 mL/min/kg
[16]
  Cmax: 1270 ng/mL
[17]
  AUC: 8740 ng·h/mL
[18]
  bioavailability: 42.6%
[19]
  ED99: 11.6 mg/kg
[20]
  Activity: Non-Toxic
[21]
  IC50: 11 µM
[22]
  Activity: 4.2 log10CFU

## CC(C)(C)c1ccc(CN2CCC3(CCCCO3)CC2)cc1
[1]
  MIC90: 0.21 µM (≈ 0.0633 µg/mL)
[4]
  CLH: 18.1 mL/min/g
[5]
  CLH: 3.2 mL/min/g
[23]
  IC50: 135 µM
[21]
  IC50: 129 µM
[24]
  Activity: 12.2%
[25]
  Activity: 25.4%
[26]
  Activity: 10 µM
[27]
  Activity: 44.4%

Reference: ChEMBL document CHEMBL4257587 (J Med Chem, 2018)
